Reference: ChEMBL document CHEMBL1145867, “Muraymycins, novel peptidoglycan biosynthesis inhibitors: synthesis and SAR of their analogues” (2003)
Converted amounts (≈) assume the structure as drawn. The source made the active and inactive calls. No cut-off for these calls is given here.

Legend:
[1] = system: Candida albicans; test: In vitro antimicrobial activity against Candida albicans GC 3066; format: functional
In short: (§1)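 Broth microdilution per NCCLS guidance. Serial dilutions of each agent in microtiter plates are inoculated with each organism to 10⁵ CFU/mL and incubated 18–22 h at 35 C in ambient air. MIC is the lowest concentration giving complete growth inhibition, judged by the unaided eye.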

[2] = system: Enterococcus faecalis; test: In vitro antimicrobial activity against Enterococcus faecalis GC 2242; format: functional; in short: as §1
[3] = system: Enterococcus faecalis; test: In vitro antimicrobial activity against Enterococcus faecalis GC 4555; format: functional; in short: as §1
[4] = system: Enterococcus faecalis; test: In vitro antimicrobial activity against Enterococcus faecalis GC 842; format: functional; in short: as §1
[5] = system: Bacteria; test: In vitro antimicrobial activity against gram-negative organisms (10); format: functional; in short: as §1
[6] = system: Escherichia coli; test: In vitro antimicrobial activity against Escherichia coli GC 2214; format: functional; in short: as §1
[7] = system: Escherichia coli; test: In vitro antimicrobial activity against Escherichia coli GC 4559; format: functional; in short: as §1
[8] = system: Escherichia coli; test: In vitro antimicrobial activity against Escherichia coli GC 4560; format: functional; in short: as §1
[9] = system: Enterobacter cloacae; test: In vitro antimicrobial activity against Enterobacter cloacae GC 3783; format: functional; in short: as §1
[10] = system: Klebsiella pneumoniae; test: In vitro antimicrobial activity against Klebsiella pneumoniae GC 4534; format: functional; in short: as §1
[11] = system: Morganella morganii; test: In vitro antimicrobial activity against Morganella morganii GC 4531; format: functional; in short: as §1
[12] = The inhibitory activity of compound against MraY or MurG at 12.5 ug/mL; No Inhibition
[13] = The inhibitory activity of compound against MraY or MurG at 25 ug/mL; No Inhibition
[14] = The inhibitory activity of compound against MraY or MurG at 50 ug/mL; Inhibit
[15] = The inhibitory activity of compound against MraY or MurG at 6.25 ug/mL; No Inhibition
[16] = system: Pseudomonas aeruginosa; test: In vitro antimicrobial activity against Pseudomonas aeruginosa GC 2214; format: functional; in short: as §1
[17] = system: Pseudomonas aeruginosa; test: In vitro antimicrobial activity against Pseudomonas aeruginosa GC 4532; format: functional; in short: as §1
[18] = system: Staphylococcus sp.; test: In vitro antimicrobial activity against Staphylococci; format: functional, staphyl ococcus species; in short: as §1
[19] = system: Staphylococcus sp.; test: In vitro antimicrobial activity against CNS GC 4538; format: functional; in short: as §1
[20] = system: Staphylococcus aureus; test: In vitro antimicrobial activity against Staphylococcu aureus GC 1131; format: functional
In short: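 Broth dilution per NCCLS recommendations. Serial dilutions in microtiter plates inoculated to 10⁵ CFU/mL, then incubated 18–22 h at 35 C in ambient air. MIC taken as the lowest concentration giving complete growth inhibition by unaided eye.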

[21] = system: Staphylococcus aureus; test: In vitro antimicrobial activity against Staphylococcu aureus GC 2216; format: functional; in short: as §1
[22] = system: Staphylococcus aureus; test: In vitro antimicrobial activity against Staphylococcu aureus GC 4536; format: functional; in short: as §1
[23] = system: Staphylococcus sp.; test: In vitro antimicrobial activity against CNS GC 4547; format: functional; in short: as §1
[24] = system: Escherichia coli; test: In vitro antimicrobial activity against Escherichia coli GC 3226; format: functional; in short: as §1
[25] = system: Enterococcus sp.; test: In vitro antimicrobial activity against Enterococci; format: functional; in short: as §1
[26] = The inhibitory activity of compound against MraY or MurG at 100 ug/mL;Inhibit
[27] = system: Serratia marcescens; test: In vitro antimicrobial activity against Serratia marcescens GC 4077; format: functional; in short: as §1
[28] = system: Candida albicans; test: In vitro antimicrobial activity against Candida albicans […] at 32 ug/ml soluble peptidoglycan; format: functional
[29] = system: Enterococcus faecalis; test: In vitro antimicrobial activity against Enterococcus faecalis GC 2242 at 32 ug/ml soluble peptidoglycan; format: functional
[30] = system: Enterococcus faecalis; test: In vitro antimicrobial activity against Enterococcus faecalis GC 4555 at 32 ug/ml soluble peptidoglycan; format: functional
[31] = system: Enterococcus faecalis; test: In vitro antimicrobial activity against Enterococcus faecalis GC 842 at 32 ug/ml soluble peptidoglycan; format: functional
[32] = system: Staphylococcus aureus; test: In vitro antimicrobial activity against Staphylococcus aureus GC 1131 at 32 ug/ml soluble peptidoglycan; format: functional
[33] = system: Staphylococcus sp.; test: In vitro antimicrobial activity against CNS GC 4538 at 32 ug/ml soluble peptidoglycan; format: functional
[34] = system: Staphylococcus sp.; test: In vitro antimicrobial activity against CNS GC 4547 at 32 ug/ml soluble peptidoglycan; format: functional
[35] = system: Staphylococcus aureus; test: In vitro antimicrobial activity against Staphylococcus aureus GC 4536 at 32 ug/ml soluble peptidoglycan; format: functional
[36] = system: Staphylococcus sp.; test: In vitro antimicrobial activity against Coagulase-negative staphylococcus GC 4538 at 32 ug/ml soluble peptidoglycan; format: functional
[37] = system: Staphylococcus aureus; test: In vitro antimicrobial activity against Staphylococcus aureus GC 2216 at 32 ug/ml soluble peptidoglycan; format: functional
[38] = system: Bacteria; test: In vitro antimicrobial activity against gram-negative organisms (10)
[39] = The inhibitory activity of compound against MraY or MurG at 25 ug/mL; Inhibit
[40] = system: Candida albicans; test: In vitro antimicrobial activity against Candida albicans […] at 10.7 ug/ml soluble peptidoglycan; format: functional
[41] = system: Enterococcus faecalis; test: In vitro antimicrobial activity against Enterococcus faecalis GC 4555 at 10.7 ug/ml soluble peptidoglycan; format: functional
[42] = system: Enterococcus faecalis; test: In vitro antimicrobial activity against Enterococcus faecalis GC 842 at 10.7 ug/ml soluble peptidoglycan; format: functional
[43] = system: Enterococcus faecalis; test: In vitro antimicrobial activity against Enterococcus faecalis GC 2242 at 10.7 ug/ml soluble peptidoglycan; format: functional
[44] = The inhibitory activity of compound against MraY or MurG at 100 ug/mL; Inhibit
[45] = system: Staphylococcus sp.; test: In vitro antimicrobial activity against CNS GC 4538 at 10.7 ug/ml soluble peptidoglycan; format: functional
[46] = system: Staphylococcus aureus; test: In vitro antimicrobial activity against Staphylococcus aureus GC 1131 at 10.7 ug/ml soluble peptidoglycan; format: functional
[47] = system: Staphylococcus aureus; test: In vitro antimicrobial activity against Staphylococcus aureus GC 2216 at 10.7 ug/ml soluble peptidoglycan; format: functional
[48] = system: Staphylococcus aureus; test: In vitro antimicrobial activity against Staphylococcus aureus GC 4536 at 10.7 ug/ml soluble peptidoglycan; format: functional
[49] = system: Staphylococcus sp.; test: In vitro antimicrobial activity against CNS GC 4547 at 10.7 ug/mL soluble peptidoglycan; format: functional
[50] = system: Staphylococcus sp.; test: In vitro antimicrobial activity against Coagulase-negative staphylococcus GC 4538 at 10.7 ug/ml soluble peptidoglycan; format: functional
[51] = system: Serratia marcescens; test: In vitro antimicrobial activity against In vitro antimicrobial activity against Serratia marcescens GC 4077
[52] = Staphylococcus sp., read-out: MIC

SMILES	MIC [1] [µg/mL]	MIC [2] [µg/mL]	MIC [3] [µg/mL]	MIC [4] [µg/mL]	MIC [5] [µg/mL]	MIC [6] [µg/mL]	MIC [7] [µg/mL]	MIC [8] [µg/mL]	MIC [9] [µg/mL]	MIC [10] [µg/mL]	Inhibitory activity [12]	Inhibitory activity [13]	Inhibitory activity [14]	Inhibitory activity [15]	MIC [16] [µg/mL]	MIC [17] [µg/mL]	MIC [18] [µg/mL]	MIC [19] [µg/mL]	MIC [19, 52] [µg/mL]	MIC [25] [µg/mL]	further results
COc1ccc(Cn2c(=O)ccn([C@@H]3OC([C@H](O)[C@H](NCCCNC(=O)[C@H](N)C(O)C(C)C)C(=O)OC(C)(C)C)[C@@H](O[Si](C)(C)C(C)(C)C)[C@H]3O[Si](C)(C)C(C)(C)C)c2=O)cc1 (stereo partly specified)	> 128	4 (≈ 4.4 µM)	4 (≈ 4.4 µM)	8 (≈ 8.81 µM)	> 128	> 128	> 128	> 128	> 128	> 128	inactive	inactive	Inhibit	inactive	> 128	> 128	4 (≈ 4.4 µM)	4 (≈ 4.4 µM)	4 (≈ 4.4 µM)	128 (≈ 141 µM)	MIC [11]: > 128 µg/mL; MIC [20]: 4 µg/mL (≈ 4.4 µM); MIC [21]: 4 µg/mL (≈ 4.4 µM); MIC [22]: 16 µg/mL (≈ 17.6 µM); MIC [23]: 16 µg/mL (≈ 17.6 µM); MIC [24]: > 128 µg/mL; Inhibitory activity [26]: Inhibit; MIC [27]: > 128 µg/mL
COc1ccc(Cn2c(=O)ccn([C@@H]3OC([C@H](O)[C@H](NCCCNC(=O)[C@H](NC(=O)OCc4ccccc4)C(C)O)C(=O)OC(C)(C)C)[C@@H](O[Si](C)(C)C(C)(C)C)[C@H]3O[Si](C)(C)C(C)(C)C)c2=O)cc1 (stereo partly specified)																					MIC [28]: 128 µg/mL (≈ 126 µM); MIC [29]: > 128 µg/mL; MIC [30]: > 128 µg/mL; MIC [31]: 128 µg/mL (≈ 126 µM); MIC [32]: > 128 µg/mL; MIC [33]: > 128 µg/mL; MIC [34]: > 128 µg/mL; MIC [35]: > 128 µg/mL; MIC [36]: > 128 µg/mL; MIC [37]: > 128 µg/mL; MIC [38]: > 128 µg/mL
COc1ccc(Cn2c(=O)ccn([C@@H]3OC([C@H](O)[C@H](NCCCNC(=O)[C@H](N)CC(C)C)C(=O)OC(C)(C)C)[C@@H](O[Si](C)(C)C(C)(C)C)[C@H]3O[Si](C)(C)C(C)(C)C)c2=O)cc1 (stereo partly specified)					> 128						inactive		Inhibit	inactive			4 (≈ 4.48 µM)			4 (≈ 4.48 µM)	Inhibitory activity [39]: Inhibit; Inhibitory activity [26]: Inhibit
COc1ccc(Cn2c(=O)ccn([C@@H]3OC([C@@H](O)[C@H](NCCCNC(=O)[C@H](N)C(O)C(C)C)C(=O)OC(C)(C)C)[C@@H](O[Si](C)(C)C(C)(C)C)[C@H]3O[Si](C)(C)C(C)(C)C)c2=O)cc1 (stereo partly specified)											inactive	inactive	Inhibit	inactive							MIC [40]: 128 µg/mL (≈ 141 µM); MIC [41]: 128 µg/mL (≈ 141 µM); MIC [42]: > 128 µg/mL; MIC [43]: 128 µg/mL (≈ 141 µM); Inhibitory activity [44]: Inhibit; MIC [45]: 128 µg/mL (≈ 141 µM); MIC [46]: 128 µg/mL (≈ 141 µM); MIC [47]: 128 µg/mL (≈ 141 µM); MIC [48]: 128 µg/mL (≈ 141 µM); MIC [49]: 8 µg/mL (≈ 8.81 µM); MIC [50]: 128 µg/mL (≈ 141 µM); MIC [38]: > 128 µg/mL
COc1ccc(Cn2c(=O)ccn([C@@H]3OC([C@H](O)[C@H](NCCCNC(=O)[C@@H](C)N)C(=O)OC(C)(C)C)[C@@H](O[Si](C)(C)C(C)(C)C)[C@H]3O[Si](C)(C)C(C)(C)C)c2=O)cc1 (stereo partly specified)	128 (≈ 151 µM)	4 (≈ 4.7 µM)	8 (≈ 9.41 µM)	4 (≈ 4.7 µM)	64 (≈ 75.3 µM)	128 (≈ 151 µM)	128 (≈ 151 µM)	128 (≈ 151 µM)	128 (≈ 151 µM)	128 (≈ 151 µM)	inactive	inactive	Inhibit	inactive	128 (≈ 151 µM)	128 (≈ 151 µM)	4 (≈ 4.7 µM)	8 (≈ 9.41 µM)	4 (≈ 4.7 µM)	4 (≈ 4.7 µM)	Inhibitory activity [44]: Inhibit; MIC [20]: 4 µg/mL (≈ 4.7 µM); MIC [21]: 8 µg/mL (≈ 9.41 µM); MIC [22]: 4 µg/mL (≈ 4.7 µM); MIC [23]: 4 µg/mL (≈ 4.7 µM); MIC [24]: 128 µg/mL (≈ 151 µM); MIC [27]: 128 µg/mL (≈ 151 µM); MIC [51]: 128 µg/mL (≈ 151 µM)
